Legend:
[1] = Cytotoxicity against human HCT15 cells after 48 hrs by MTT assay; type: cell-based; conditions: HCT-15, 48 h
Procedure, shortened: (§1)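 Cells grown exponentially in RPMI-1640 with 10% FBS, penicillin and streptomycin at 37 °C, 5.0% CO2. Seeding: HCT-15 at 1.0 × 10^4 cells/well, Jurkat at 2.0 × 10^4 cells/well. Samples added in MeOH and incubated 48 h at 37 °C. MTT and lysis solution (40% DMF, 20% SDS, 2.0% acetic acid, 0.030% HCl) added, then shaken overnight at room temperature. Read at 570 nm.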

[2] = target: T1, Tyrosine-protein phosphatase non-receptor type 1 (Homo sapiens, UniProt P18031); test: Inhibition of PTP1B (unknown origin) using pNPP as substrate incubated for 10 mins prior to substrate addition measured after 30 mins by microplate reader analysis
T1 sequence (P18031 whole entry): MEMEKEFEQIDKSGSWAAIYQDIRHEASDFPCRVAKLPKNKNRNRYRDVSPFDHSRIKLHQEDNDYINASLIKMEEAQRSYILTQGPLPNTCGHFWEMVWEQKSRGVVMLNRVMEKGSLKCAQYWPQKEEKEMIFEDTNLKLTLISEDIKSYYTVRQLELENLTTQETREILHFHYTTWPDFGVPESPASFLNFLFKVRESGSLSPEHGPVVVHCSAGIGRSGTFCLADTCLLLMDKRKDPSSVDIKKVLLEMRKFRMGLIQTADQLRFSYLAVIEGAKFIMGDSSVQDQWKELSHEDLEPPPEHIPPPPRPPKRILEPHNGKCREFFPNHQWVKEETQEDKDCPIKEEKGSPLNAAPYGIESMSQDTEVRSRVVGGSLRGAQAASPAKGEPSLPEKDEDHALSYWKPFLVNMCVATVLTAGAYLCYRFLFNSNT

Jurkat = test: Cytotoxicity against human Jurkat cells after 48 hrs by MTT assay; type: cell-based; procedure, shortened: as §1
[3] = Cytotoxicity against human HuH7 cells […] by MTT assay; type: cell-based; conditions: Huh-7
Procedure, shortened: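 Huh-7 MTT assay: after sample treatment, MTT (5.0 mg/mL stock in saline) added for 90 min at 37 °C. Plate centrifuged at 300 × g for 5 min and supernatant removed. Cells solubilized in 0.040 N HCl in 2-propanol. Absorbance read at 590 nm; survival (%) calculated relative to untreated control.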

| SMILES | IC50 [2] | IC50 [1] | IC50 (Jurkat) | IC50 [3] |
| --- | --- | --- | --- | --- |
| CC1=C[C@@H]2CC(C)(C)[C@H]1/C=C\c1ccoc12 [REL-DEHYDROEURYSPONGIN A] |  | > 45 µM | > 45 µM | > 100 µM |
| CC1=C[C@@H]2CC(C)(C)[C@H]1C[C@@H](O)C1=CC(=O)O[C@H]12 | > 40 µM | > 40 µM | > 40 µM |  |
| CC1=C[C@@H]2CC(C)(C)[C@H]1C[C@@H](O)c1ccoc12 | > 40 µM | > 40 µM | > 40 µM | > 100 µM |

The next lines start with results.

| IC50 [2] | SMILES | IC50 [1] | IC50 (Jurkat) | IC50 [3] |
| --- | --- | --- | --- | --- |
| > 40 µM | C=C/C=C1/CO[C@]2(OC)CC[C@@H](O)[C@@H](O)[C@@H]12 | > 40 µM | > 40 µM |  |
| > 50 µM | C=C/C=C(/CO)c1cc(O)ccc1O | > 50 µM | > 50 µM |  |
| > 35 µM | CO[C@@]12OC(=O)C=C1[C@H](O)C[C@H]1C(C)=C[C@@H]2CC1(C)C | > 35 µM | > 35 µM |  |
